Several values for one entry are separate records, joined by “and”; a condition that tells them apart may be missing. Equal entries are not always repeated.
Tested on: HEK-293T
Experiment: Multiplex assay against HEK293T
Type: toxicity, cell-based
Conditions: human
Procedure, shortened: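 Tubulin, mitochondrial-mass and membrane-permeability phenotypes are per cents of healthy-nucleus cells. Cells were gated by CellPathfinder machine learning into Hoechst high-intensity objects or normal cells, normal cells into healthy, pyknosed or fragmented nuclei, and pyknosed cells into mitotic or apoptotic. Before that, live cells stained at seeding with Hoechst33342, BioTracker Green Microtubule Cytoskeleton Dye, MitoTracker Red and Annexin V Alexa Fluor 680 were imaged on a CQ1 microscope at 37°C and 5% CO2 after compound addition.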

[1] = 12 h, 1 µM, compound concentration 1 uM
[2] = 12 h, 10 µM, compound concentration 10 uM
[3] = 24 h, 1 µM, compound concentration 1 uM
[4] = 24 h, 10 µM, compound concentration 10 uM
[5] = 48 h, 1 µM, compound concentration 1 uM
[6] = 48 h, 10 µM, compound concentration 10 uM

For Cn1cnc(-c2cnc(O[C@H]3CCN(C(=O)Cc4ccc(OC(F)(F)F)cc4)C[C@H]3F)c(C(N)=O)c2)c1, the “Population Hoechst High Intensity Objects (%)” value [1] was 0.47% and 4.71%, the “Population Mitotic Cells (%)” value [1] was 91.23% and 91.04% and the “Population Normal (%)” value [1] was 99.53% and 95.29%. The “Population Pyknosed Nuclei (%)” value [1] was 40.24% and 73.63%, the “Total Cell Count” value [1] was 191 and the “Population Hoechst High Intensity Objects (%)” value [2] was 0.68% and 0.69%. For the same compound, the “Population Mitotic Cells (%)” value [2] was 87.04% and 85.37%, the “Population Normal (%)” value [2] was 99.32% and 99.31% and the “Population Pyknosed Nuclei (%)” value [2] was 55.29% and 86.01%. For the same compound, the “Total Cell Count” value [2] was 144, the “Population Healthy Nuclei (%)” value [3] was 76.21% and 29.41% and the “Population Hoechst High Intensity Objects (%)” value [3] was 0.45% and 3.61%. For the same compound, the “Population Mitotic Cells (%)” value [3] was 88.44% and 91.13%, the “Population Normal (%)” value [3] was 99.55% and 96.39% and the “Population Pyknosed Nuclei (%)” value [3] was 22.27% and 66.31%. The “Population Hoechst High Intensity Objects (%)” value [4] was 0.8% and 0%, the “Population Mitotic Cells (%)” value [4] was 68.57% and 83.33% and the “Population Normal (%)” value [4] was 99.2% and 100%. The “Population Pyknosed Nuclei (%)” value [4] was 37.84% and 76.43%, the “Total Cell Count” value [4] was 373 and 157 and the “Population Healthy Nuclei (%)” value [5] was 86.49% and 68.91%. For the same compound, the “Population Hoechst High Intensity Objects (%)” value [5] was 0% and 0.42%, the “Population Mitotic Cells (%)” value [5] was 89.54% and 83.58% and the “Population Normal (%)” value [5] was 100% and 99.58%. The “Population Pyknosed Nuclei (%)” value [5] was 10.34% and 28.15%, the “Population Healthy Nuclei (%)” value [6] was 80.81% and 60.93% and the “Population Hoechst High Intensity Objects (%)” value [6] was 0% and 2.27%. The “Population Mitotic Cells (%)” value [6] was 82.61% and 79.27%, the “Population Normal (%)” value [6] was 100% and 97.73% and the “Population Pyknosed Nuclei (%)” value [6] was 16.11% and 38.14%.
For CCn1c(-c2nc3cc(C(=O)N4CCCC(N)C4)ccc3n2C)cc2ccccc21.Cl (configuration not stated), the “Population Fragmented Nuclei (%)” value [1] was 9% and 5% and 1.84% and 3.31%, the “Population Hoechst High Intensity Objects (%)” value [1] was 7% and 6% and 0% and the “Population Membrane Permeable-Phenotype (%)” value [1] was 0%. For the same compound, the “Population Mitochondria Different-Phenotype (%)” value [1] was 52% [middle of 4 runs], the “Population Mitotic Cells (%)” value [1] was 87.4% [middle of 4 runs] and the “Population Normal (%)” value [1] was 92% and 93% and 100%. For the same compound, the “Total Cell Count” value [1] was 351 [middle of 4 runs], the “Population Fragmented Nuclei (%)” value [2] was 8% and 6% and 2.45% and 0.66% and the “Population Hoechst High Intensity Objects (%)” value [2] was 8% [middle of 4 runs]. The “Population Membrane Permeable-Phenotype (%)” value [2] was 0% and 0.78%, the “Population Mitotic Cells (%)” value [2] was 46% and 86.32% and 69.7% and the “Population Normal (%)” value [2] was 88% and 91% and 99.7% and 100%. The “Population Tubulin-Different-Phenotype (%)” value [2] was 66.67% [middle of 4 runs], the “Total Cell Count” value [2] was 398 [middle of 4 runs] and the “Population Fragmented Nuclei (%)” value [3] was 9% and 1.41% and 1.3%. The “Population Healthy Nuclei (%)” value [3] was 79% [middle of 4 runs], the “Population Hoechst High Intensity Objects (%)” value [3] was 6% and 4% and 0.2% and 0% and the “Population Membrane Permeable-Phenotype (%)” value [3] was 0% and 1.42% and 4.76%. For the same compound, the “Population Mitochondria Different-Phenotype (%)” value [3] was 37% [middle of 4 runs], the “Population Mitotic Cells (%)” value [3] was 64% and 60% and 92.7% and 77.27% and the “Population Normal (%)” value [3] was 93% and 95% and 99.8% and 100%. The “Population Tubulin-Different-Phenotype (%)” value [3] was 22% and 14% and 16.24% and 11.9%, the “Population Apoptotic (%)” value [4] was 51% and 40% and 33.59% and 49.56% and the “Population Hoechst High Intensity Objects (%)” value [4] was 12% and 9% and 0%. The “Population Membrane Permeable-Phenotype (%)” value [4] was 1% and 0% and 0.79%, the “Population Mitochondria Different-Phenotype (%)” value [4] was 72% [middle of 4 runs] and the “Population Mitotic Cells (%)” value [4] was 48% and 59% and 66.41% and 50.44%. For the same compound, the “Population Normal (%)” value [4] was 87% and 90% and 100%, the “Population Tubulin-Different-Phenotype (%)” value [4] was 64% and 58% and 63.64% and 33.33% and the “Population Fragmented Nuclei (%)” value [5] was 12% [middle of 4 runs]. The “Population Healthy Nuclei (%)” value [5] was 79% and 81% and 86.51% and 57.44%, the “Population Hoechst High Intensity Objects (%)” value [5] was 5% and 4% and 0% and the “Population Membrane Permeable-Phenotype (%)” value [5] was 1% and 0% and 6.55% and 0.89%. The “Population Mitochondria Different-Phenotype (%)” value [5] was 28% [middle of 4 runs], the “Population Mitotic Cells (%)” value [5] was 79% and 85% and 95.24% and 75.9% and the “Population Normal (%)” value [5] was 94% and 95% and 100%. For the same compound, the “Population Apoptotic (%)” value [6] was 50% and 52% and 28.06% and 40.68%, the “Population Healthy Nuclei (%)” value [6] was 73% and 79% and 77.55% and 60.49% and the “Population Membrane Permeable-Phenotype (%)” value [6] was 0% and 1.26% and 2.04%. For the same compound, the “Population Mitochondria Different-Phenotype (%)” value [6] was 65% and 71% and 79.5% and 83.67%, the “Population Mitotic Cells (%)” value [6] was 49% and 47% and 71.94% and 59.32% and the “Population Normal (%)” value [6] was 84% and 91% and 99.86% and 97.59%.

Reference: ChEMBL document CHEMBL5724801, “EUbOPEN Chemogenomics Library - Multiplex” (2024)
